Test results taken from ChEMBL document CHEMBL1129275, “Synthesis and in vitro and in vivo characteristics of an iodinated analogue of the beta-adrenoceptor antagonist carazolol” (J Med Chem, 1996).

Legend:
Settings in all cases: in vivo
Oryctolagus cuniculus [1] = test: Biodistribution pattern of [123I]- ligand was evaluated in intestine of anesthetized rabbit after Intravenous injection of 50 uCi after 2 hr; assay type: ADME, organism-based
Procedure, shortened: (§1)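 Male New Zealand white rabbits, 2.5–3.5 kg, anesthetized with 5 mg/kg xylazine plus 30 mg/kg ketamine im. Each received 50 uCi radioligand (specific activity > 5000 Ci/mmol) iv via ear vein. Animals were killed with 200 mg/kg pentobarbital im at the set time. Blood was drawn by intracardiac puncture and organs weighed. Gamma counting was decay-corrected, expressed as %ID x kg body weight/g tissue, mean ± SEM, n = 3/time point.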

Oryctolagus cuniculus [2] = test: Biodistribution pattern of [123I]- ligand was evaluated in left atrial muscle of anesthetized rabbit after Intravenous injection of 50 uCi after 2 hr; assay type: ADME, organism-based, Muscle tissue; procedure, shortened: as §1
Oryctolagus cuniculus [3] = test: Biodistribution pattern of [123I]- ligand was evaluated in left ventricular muscle of anesthetized rabbit after Intravenous injection of 50 uCi after 2 hr; assay type: ADME, organism-based, Muscle tissue; procedure, shortened: as §1
Oryctolagus cuniculus [4] = test: Biodistribution pattern of [123I]- ligand was evaluated in right atrial muscle of anesthetized rabbit after Intravenous injection of 50 uCi after 2 hr; assay type: ADME, organism-based, Muscle tissue
Procedure, shortened: (§2)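 Male New Zealand white rabbits (2.5–3.5 kg), anesthetized with xylazine 5 mg/kg plus ketamine 30 mg/kg im, given 50 µCi radioligand (specific activity >5000 Ci/mmol) iv via ear vein. Euthanized at set times by pentobarbital 200 mg/kg im, n = 3/time point. Organs removed and weighed, gamma-counted, decay/weight corrected; expressed as % ID x kg body weight/g tissue, mean ± SEM.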

Oryctolagus cuniculus [5] = test: Biodistribution pattern of [123I]- ligand was evaluated in right ventricular muscle of anesthetized rabbit after Intravenous injection of 50 uCi after 2 hr; assay type: ADME, organism-based, Muscle tissue; procedure, shortened: as §2
Oryctolagus cuniculus [6] = test: Cerebral biodistribution pattern of [123I]- ligand was evaluated in striatum of anesthetized rabbit after Intravenous injection of 50 uCi after 2 hr; assay type: ADME, organism-based; procedure, shortened: as §2
Oryctolagus cuniculus [7] = test: Cerebral biodistribution pattern of [123I]- ligand was evaluated in thalamus of anesthetized rabbit after Intravenous injection of 50 uCi after 2 hr; assay type: ADME, organism-based; procedure, shortened: as §2
Oryctolagus cuniculus [8] = test: Biodistribution pattern of [123I]- ligand was evaluated in muscle of anesthetized rabbit after Intravenous injection of 50 uCi after 2 hr; assay type: ADME, organism-based, Muscle tissue; procedure, shortened: as §1
Oryctolagus cuniculus [9] = test: Cerebral biodistribution pattern of [123I]- ligand was evaluated in frontal cortex of anesthetized rabbit after Intravenous injection of 50 uCi after 2 hr; assay type: ADME, organism-based; procedure, shortened: as §2
Oryctolagus cuniculus [10] = test: Cerebral biodistribution pattern of [123I]- ligand was evaluated in hypothalamus of anesthetized rabbit after Intravenous injection of 50 uCi after 2 hr; assay type: ADME, organism-based; procedure, shortened: as §2
Oryctolagus cuniculus [11] = test: […] biodistribution pattern of [123I]- ligand was evaluated in kidney of anesthetized rabbit after Intravenous injection of 50 uCi after 2 hr; assay type: ADME, organism-based; procedure, shortened: as §2
Oryctolagus cuniculus [12] = test: Cerebral biodistribution pattern of [123I]- ligand was evaluated in pituitary gland of anesthetized rabbit after Intravenous injection of 50 uCi after 2 hr; assay type: ADME, organism-based; procedure, shortened: as §2
Oryctolagus cuniculus [13] = test: Biodistribution pattern of [123I]- ligand was evaluated in blood of anesthetized rabbit after Intravenous injection of 50 uCi after 2 hr; assay type: ADME, organism-based; procedure, shortened: as §1
Oryctolagus cuniculus [14] = test: Biodistribution pattern of [123I]- ligand was evaluated in fat of anesthetized rabbit after Intravenous injection of 50 uCi after 2 hr; assay type: ADME, organism-based, Adipose tissue; procedure, shortened: as §1
Oryctolagus cuniculus [15] = test: Biodistribution pattern of [123I]- ligand was evaluated in spleen of anesthetized rabbit after Intravenous injection of 50 uCi after 2 hr; assay type: ADME, organism-based; procedure, shortened: as §2
Oryctolagus cuniculus [16] = test: Biodistribution pattern of [123I]- ligand was evaluated in liver of anesthetized rabbit after Intravenous injection of 50 uCi after 2 hr; assay type: ADME, organism-based; procedure, shortened: as §1
Oryctolagus cuniculus [17] = test: Biodistribution pattern of [123I]- ligand was evaluated in lung of anesthetized rabbit after Intravenous injection of 50 uCi after 2 hr; assay type: ADME, organism-based; procedure, shortened: as §1
Oryctolagus cuniculus [18] = test: Cerebral biodistribution pattern of [123I]- ligand was evaluated in cerebellum of anesthetized rabbit after Intravenous injection of 50 uCi after 2 hr; assay type: ADME, organism-based; procedure, shortened: as §2

| ID x kg of body weight/g of tissue (Oryctolagus cuniculus [1]) [%] | ID x kg of body weight/g of tissue (Oryctolagus cuniculus [2]) [%] | ID x kg of body weight/g of tissue (Oryctolagus cuniculus [3]) [%] | ID x kg of body weight/g of tissue (Oryctolagus cuniculus [4]) [%] | ID x kg of body weight/g of tissue (Oryctolagus cuniculus [5]) [%] | ID x kg of body weight/g of tissue (Oryctolagus cuniculus [6]) [%] | ID x kg of body weight/g of tissue (Oryctolagus cuniculus [7]) [%] | ID x kg of body weight/g of tissue (Oryctolagus cuniculus [8]) [%] | ID x kg of body weight/g of tissue (Oryctolagus cuniculus [9]) [%] | ID x kg of body weight/g of tissue (Oryctolagus cuniculus [10]) [%] | ID x kg of body weight/g of tissue (Oryctolagus cuniculus [11]) [%] | ID x kg of body weight/g of tissue (Oryctolagus cuniculus [12]) [%] | ID x kg of body weight/g of tissue (Oryctolagus cuniculus [13]) [%] | ID x kg of body weight/g of tissue (Oryctolagus cuniculus [14]) [%] | ID x kg of body weight/g of tissue (Oryctolagus cuniculus [15]) [%] | ID x kg of body weight/g of tissue (Oryctolagus cuniculus [16]) [%] | ID x kg of body weight/g of tissue (Oryctolagus cuniculus [17]) [%] | ID x kg of body weight/g of tissue (Oryctolagus cuniculus [18]) [%] | Structure (SMILES) |
| --- | --- | --- | --- | --- | --- | --- | --- | --- | --- | --- | --- | --- | --- | --- | --- | --- | --- | --- |
| 0.46 | < 0.05 | < 0.08 | < 0.05 | < 0.08 | 0.08 | 0.06 | < 0.03 | 0.1 | 0.06 | 0.09 | 0.07 | 0.01 | 0.04 | 0.12 | 0.1 | < 0.8 | 0.17 | CC(C)(C)NCC(O)COc1cccc2[nH]c(=O)[nH]c12 (stereo not given) [CGP-12177] |
| 0.29 | < 0.07 | < 0.09 | < 0.07 | < 0.09 | < 0.04 | 0.04 | < 0.03 | < 0.05 | 0.04 | 0.1 | 0.06 | 0.01 | 0.04 | 0.1 | 0.1 | – | < 0.04 | CC(C)NCC(O)COc1cccc2ccccc12 (stereo not given) [PROPRANOLOL] |
